Only some compounds are listed: those with a hit (about 3.1% of all), similar ones and a draw of the others.
PAFAH1B3 FP inh – blocks human PAF acetylhydrolase 1B catalytic subunit 3; recombinant PAFAH1B3, FP-rhodamine probe, fluorescence polarization; inhibition, % at 3.39 µM; 0.28% of 340,000 active;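 active = inhibition above the screen-wide average of all tested compounds plus 3 SD, cut at about 25% in these data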;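 note: 0% = enzyme with DMSO only and 100% = wells lacking PAFAH1B3 protein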
Target sequence (Q15102 whole entry, looked up): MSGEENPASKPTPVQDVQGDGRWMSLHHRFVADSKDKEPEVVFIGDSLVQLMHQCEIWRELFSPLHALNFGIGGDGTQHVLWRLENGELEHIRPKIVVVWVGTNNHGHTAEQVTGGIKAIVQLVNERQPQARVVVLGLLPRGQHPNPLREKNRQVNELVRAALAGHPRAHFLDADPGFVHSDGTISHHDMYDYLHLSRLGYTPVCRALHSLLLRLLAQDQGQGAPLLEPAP
pPAFAH inh – pPAFAH (human) enzyme inhibition. Q13093. recombinant pPAFAH, FP-rhodamine probe fluorescence polarization. inhibition, % at 3.39 µM. 1.5% of 330,000 active;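 active = inhibition above the mean inhibition across the screen plus 3 SD, cut at about 25% in these data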;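 note: inhibitors block binding of the rhodamine activity-based probe so polarization drops; 0% = enzyme with DMSO and 100% = wells lacking pPAFAH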
Apaf-1 inh – blocks human Apaf-1 apoptosome activity | inhibition, % at 20 µM | O14727 | reconstituted apoptosome caspase-3 activity, DEVD-Rh110 fluorescence | AID 489030 | 0.71% of 330,000 active; active = inhibition of at least 40% at 20 µM;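 note: plate controls were DMSO wells for no effect and DEVD-CHO caspase inhibitor wells for full effect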
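Material: biochemical Apaf-1 apoptosome reconstitution. Medium: Hepes buffer, pH 7.5. Also added: cytochrome c activation, bis-DEVD rhodamine 110 substrate. Timing: 30 min compound preincubation, 50 min activation, room temperature. Measured by: rhodamine 110 fluorescence at Ex 480/Em 540 nm.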
PAFAH2 FP inh – inhibitors of human PAFAH2 | 0.99% of 340,000 active | Q99487 | recombinant PAFAH2, FP-rhodamine activity probe, fluorescence polarization | inhibition, % at 3.39 µM;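 active = inhibition above the mean over all tested compounds plus 3 SD, cut at about 30% in these data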;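 note: inhibitors block probe labeling of enzyme so polarization drops; 0% = enzyme with DMSO and 100% = wells lacking PAFAH2 protein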
PAFAH1B2 FP inh – blocks human PAF acetylhydrolase 1b catalytic subunit 2. P68402. inhibition, % at 3.39 µM. AID 492953. recombinant PAFAH1B2, FP-rhodamine activity probe, fluorescence polarization. 1.2% of 340,000 active;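 active = inhibition above the mean of all tested compounds plus 3 SD, cut at about 24% in these data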;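 note: 0% = enzyme with DMSO and 100% = wells lacking PAFAH1B2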
Target sequence (P68402 whole entry, looked up): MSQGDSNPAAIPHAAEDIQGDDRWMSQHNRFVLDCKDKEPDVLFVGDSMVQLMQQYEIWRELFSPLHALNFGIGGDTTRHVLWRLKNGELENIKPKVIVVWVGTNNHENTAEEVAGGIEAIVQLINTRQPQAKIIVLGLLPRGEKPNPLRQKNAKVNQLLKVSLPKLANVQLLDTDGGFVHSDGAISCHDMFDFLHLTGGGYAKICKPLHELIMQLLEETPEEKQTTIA
Apaf-1 inh conf2 – Apaf-1 inhibition, single-dose confirmed | shares compounds with Apaf-1 inh | reconstituted apoptosome, caspase-3 DEVD-Rh110 fluorescence | inhibition, % at 20 µM | 25% of 1,800 active;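 active = mean inhibition of at least 40% at 20 µM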;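 note: plate controls were DMSO wells for no effect and DEVD-CHO caspase inhibitor control wells for full effect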
Rh110 interf inh – interferes with Rh110 fluorescence, flagging false Apaf-1 inhibitors | shares compounds with Apaf-1 inh | Rh110 fluorescence interference, quenched caspase reaction | activation (fluorescence interference), % at 20 µM | 1,800 tested, under 10 active | AID 504615;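 active = signal rise of 40% or more at 20 µM, treated as a fluorescence artifact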
Apaf1 inh interf – Apaf-1 inhibitor counter-screen fluorescence artifact; shares compounds with Apaf-1 inh; fluorescence interference counterscreen, Apaf-1 assay format; IC50, µM; 460 tested, under 10 active; call rule not given here
Active calls of the source: *; / = not tested or not shown.

SMILES	PAFAH1B3 FP inh	pPAFAH inh	Apaf-1 inh	PAFAH2 FP inh	PAFAH1B2 FP inh	Apaf-1 inh conf2	Rh110 interf inh	others
Cc1cc2nn(-c3ccc(Cl)cc3)nc2cc1N	16	6	49*	1	-1	22	3
Cc1c(CCOC(=O)C2C3CC4CC(C3)CC2C4)sc[n+]1CC(=O)c1ccc(Br)cc1 (stereo not drawn)	4	4	50*	-1	6	32	6
CC[C@]12c3[nH]c4ccc(Cl)cc4c3CCN1C(=O)[C@@H](CC(=O)NCC13CC4CC(CC(C4)C1)C3)C[C@@H]2C(=O)N1CCN(C(=O)c2ccco2)CC1	10	1	44*	-2	-1	18	7
CCOC(=O)c1cc(C(=O)c2cccs2)n2ccc(C(C)=O)cc12	5	-1	42*	-3	-2	10	4
CCN(Cc1ccccc1)S(=O)(=O)c1ccc(C(=O)N(CCCN(C)C)c2nc3cc4c(cc3s2)OCCO4)cc1	9	2	41*	-1	2	20	5
CC(OC(=O)CCN=C1NS(=O)(=O)c2ccccc21)C(=O)Nc1ccc(F)cc1 (stereo not drawn)	2	1	1	-1	-3	/	/
COc1ccc(C2C(C(=O)c3ccco3)=C(O)C(=O)N2CCCn2ccnc2)c(OC)c1 (stereo not drawn)	2	2	57*	-5	-6	4	-16
CC(C)(CNC(=O)CO/N=C1/C=C2CCC3C(C(O)C[C@@]4(C)C3CC[C@]4(O)C(=O)CO)[C@@]2(C)CC1)C(O)C(=O)O (stereo partly drawn)	-5	-4	4	-1	1	/	/
COc1ccc(C(=O)COC(=O)CN2C(=O)C3C4CCC(C4)C3C2=O)cc1 (stereo not drawn)	-3	4	0	-5	2	/	/
Cc1ccc(N=C(NO)c2nonc2N)c(C)c1	1	0	10	-4	-4	/	/
N#CC1(Nc2ccc3ccccc3c2)CCCC1	6	/	/	-3	10	/	/
COc1cccc(CNc2cccc3cccnc23)c1O	4	13	71*	16	7	14	-7
O=C(COC(=O)c1ccccn1)NCc1ccc(Cl)cc1Cl	0	4	-8	-1	-4	/	/
CC(=O)Nc1sc2c(c1-c1nc3ccccc3s1)CN(C(C)C)CC2	8	2	17	6	6	/	/
N#Cc1cccc(NC(=O)COC(=O)c2ccc[n+]([O-])c2)c1	1	2	3	14	-4	/	/
CN1/C(=C\C(=O)COC(=O)c2ccc([N+](=O)[O-])o2)C(C)(C)c2ccccc21	0	7	56*	-1	4	6	0
Cc1cccc(C(=O)Nc2nnc(Cc3ccccc3)s2)c1	2	7	6	1	7	/	/
C#CCOCCOCCOCCNc1nc(N2CCN(C(=O)C([C@@H](C)O)n3cc([C@@H](N)CCCCN)nn3)CC2)nc(N2CCN(C(=O)[C@H](CCCCN)n3cc([C@@H](N)CC(N)=O)nn3)CC2)n1 (stereo partly drawn)	5	5	51*	-8	4	9	-2
CC(=O)c1ccc(NC(=O)c2ccc(-n3cnnn3)cc2)cc1	-5	/	-6	-1	3	/	/
NS(=O)(=O)c1cccc(NC(=O)COC(=O)CNC(=O)c2ccc(-c3ccccc3)cc2)c1	0	-8	27	-3	-3	/	/
CCCC[n+]1ccn(C2=C([O-])c3ccccc3C(=O)/C2=N\S(=O)(=O)c2ccc(Br)cc2)c1	18	3	59*	1	7	68*	0	Apaf1 inh interf=>100
Cc1ccccc1SCc1noc(C(=O)NCC2CCCO2)c1C(=O)O (stereo not drawn)	4	4	3	26	9	/	/
C[C@@H]1CN([C@@H](C)CO)C(=O)c2cc(NC(=O)C3CC3)ccc2O[C@@H]1CN(C)Cc1ccc(Cl)c(Cl)c1	15	3	14	7	5	/	/
